Assay outcomes deposited in PubChem BioAssay by Sanford-Burnham Center for Chemical Genomics.
A selection: hits, their analogues and other compounds. The true share with any hit is near 1.5%.
CCR6 antagonist = antagonists of human CCR6 receptor; P51684; CHO-K1 CCR6 PathHunter beta-arrestin, luminescence, CCL20-stimulated; inhibition, % at 20 µM; actives 0.49% (n = 340,000); AID 493098;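 active means compounds whose inhibition of the agonist-driven luminescence signal at 20 µM reaches about 50%, limit read from the data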;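 further: cells stimulated with CCL20 at 14 nM final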
CXCR6 inh = CXCR6 (human) receptor inhibition; O00574; CHO-K1 PathHunter CXCR6 beta-arrestin, luminescence; inhibition, % at 20 µM; actives 0.36% (n = 360,000); AID 602244; in the data active means inhibition above about 34%, passing the limit was not always enough;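 further: antagonist mode with CXCL16 agonist at 10 nM final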
APJ agonist = activates the human apelin receptor APJ; P35414; CHO-K1 APJ PathHunter beta-arrestin, luminescence; 0% DMSO wells, 100% apelin; activation, % at 20 µM; actives 0.11% (n = 330,000);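 active means activation more than six SD over the plate average, tested at 20 µM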
Target sequence (P35414 whole entry, looked up): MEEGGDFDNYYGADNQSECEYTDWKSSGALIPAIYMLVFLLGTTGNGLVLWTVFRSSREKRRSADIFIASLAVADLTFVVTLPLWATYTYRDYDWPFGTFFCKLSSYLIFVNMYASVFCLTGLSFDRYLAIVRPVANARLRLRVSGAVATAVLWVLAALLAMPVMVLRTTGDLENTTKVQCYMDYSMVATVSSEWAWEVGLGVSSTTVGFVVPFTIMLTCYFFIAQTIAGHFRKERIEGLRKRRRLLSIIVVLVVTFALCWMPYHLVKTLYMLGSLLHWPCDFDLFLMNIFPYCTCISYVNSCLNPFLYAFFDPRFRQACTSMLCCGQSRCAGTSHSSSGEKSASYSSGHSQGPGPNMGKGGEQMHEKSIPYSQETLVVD
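Material: engineered CHO-K1 APJ arrestin reporter cells; amount: 1000 CHO-K1 reporter cells seeded per well; incubation: compound stimulation 90 min at 25 °C, detection 60 min; signal: luminescent beta-gal fragment complementation, chemiluminescent substrate; read-out basis: APJ agonist activity; controls: DMSO-only wells as negative, 10 nM Apelin-13 as positive control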
APJ antagonist = APJ receptor antagonism | P35414 | CHO-K1 APJ beta-arrestin complementation, luminescence | inhibition, % at 20 µM | actives 0.32% (n = 330,000) | AID 2521;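 active means inhibition above about 40% at 20 µM, limit read from the data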;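 further: cells challenged with 10 nM apelin-13 agonist together with compound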
EBI2 antag = antagonists of human EBI2 receptor. P32249. EBI2 beta-arrestin recruitment, luminescence, 7a,25-OHC stimulated. inhibition, % at 5 µM. actives 0.81% (n = 360,000). AID 651636; in the data active means inhibition above about 38%;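 further: enzyme fragment complementation signal reports receptor beta-arrestin coupling in cells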
Target sequence (P32249 whole entry, looked up, the tested form may be a part): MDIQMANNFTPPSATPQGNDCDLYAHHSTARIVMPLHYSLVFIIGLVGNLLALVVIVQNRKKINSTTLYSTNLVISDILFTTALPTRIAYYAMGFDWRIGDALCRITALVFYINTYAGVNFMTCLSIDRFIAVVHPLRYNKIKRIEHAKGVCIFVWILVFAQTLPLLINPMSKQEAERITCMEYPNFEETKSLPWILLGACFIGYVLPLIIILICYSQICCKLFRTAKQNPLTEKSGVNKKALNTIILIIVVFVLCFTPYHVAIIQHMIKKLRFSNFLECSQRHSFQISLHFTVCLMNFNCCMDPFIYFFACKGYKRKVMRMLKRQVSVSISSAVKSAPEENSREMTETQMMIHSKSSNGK
EBI2 antag conf = confirmation of human EBI2 receptor antagonists | shares compounds with EBI2 antag | EBI2 beta-arrestin luminescence, 7a,25-OHC antagonism | actives 29% (n = 2,400) | inhibition, % at 5 µM;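 active means inhibition of at least 50%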
EBI2 ag = EBI2 agonism counter-screen. shares compounds with EBI2 antag. EBI2-expressing cells, agonist mode, luminescence, 60 min; 0% vehicle, 100% 7α,25-dihydroxycholesterol control. activation, % at 5 µM. 2,400 tested, under 10 active. AID 652000;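 active means activation of at least 50%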
bGal counter = counter-screen for EBI2 antagonists: E. coli beta-galactosidase inhibition; shares compounds with EBI2 antag; purified beta-galactosidase, luminescent Galacton Star, 15 min; inhibition, % at 5 µM; actives 1% (n = 2,400); AID 652176;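 active means replicate-average signal at least 3 plate SD below neutral wells, shown as high inhibition, flagging enzyme-inhibiting false positives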;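 further: higher means stronger loss of beta-gal luminescence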
Of the large screens only hits and unclear results are named; the others gave an inactive call (follow-up assays come after a bar, where shown).

CCOC(=O)C1(C)CCN1C(=O)Cc1ccc(OC)cc1 (stereo unspecified)	none (no result: CCR6 antagonist, APJ agonist, APJ antagonist)
COC(=O)Cn1c(C(=O)N2CCCC2)cc2c1C[C@H]1CN(C(=O)c3ccccc3)[C@@](Cc3ccc(OC)cc3)(C(=O)OC)[C@@H]21	none (no result: CCR6 antagonist, APJ agonist, APJ antagonist)
O=C(O)c1ccc(NC2=C/C(=N/S(=O)(=O)c3cccs3)c3ccccc3C2=O)cc1	none (no result: CCR6 antagonist, APJ agonist, APJ antagonist)
CC(Oc1ccc(F)cc1)C(=O)Nc1ccc2ccccc2c1 (stereo unspecified)	EBI2 antag 50 | EBI2 antag conf inactive | EBI2 ag inactive | bGal counter inactive
CC(C)Nc1ncnc2c1ncn2[C@H]1CN(Cc2ccc(Cl)cc2)C[C@@H](CO)O1	EBI2 antag 74 (no result: CCR6 antagonist, APJ agonist, APJ antagonist) | EBI2 antag conf 88 | EBI2 ag inactive | bGal counter inactive
CSCCC(c1nnnn1-c1c(C)cccc1C)N1CCN(C/C=C/c2ccccc2)CC1 (stereo unspecified)	EBI2 antag 52.7 (no result: CCR6 antagonist, APJ agonist, APJ antagonist) | EBI2 antag conf inactive | EBI2 ag inactive | bGal counter inactive
CCN(CC)S(=O)(=O)c1ccc(Nc2ccc(-c3ccc4c(c3)OCCO4)nn2)cc1	EBI2 antag 49 | EBI2 antag conf inactive | EBI2 ag inactive | bGal counter inactive
Cc1ccc(OCc2nnnn2-c2ccccc2)cc1	EBI2 antag 51 | EBI2 antag conf inactive | EBI2 ag inactive | bGal counter inactive
Cc1ccc(C2=CN(Cc3ccccc3)CCC2=O)cc1	EBI2 antag 44 | EBI2 antag conf inactive | EBI2 ag inactive | bGal counter inactive
CC(C)CC(=O)Nc1ccc(C(=O)CN2C(=O)NC3(CCOc4ccccc43)C2=O)cc1 (stereo unspecified)	none
O=C(CC1c2cc(F)ccc2C=C(c2ccsc2)N1c1ccc(C#CCCO)cc1)c1ccco1 (stereo unspecified)	none (no result: CCR6 antagonist, APJ agonist, APJ antagonist)
O=c1[nH]c(CN2CCCCC2)nc2ccccc12	none
CCOC(=O)c1c(NC(=O)CN2C(=O)c3ccccc3C2=O)sc(Cc2ccc3c(c2)OCO3)c1C	EBI2 antag 65 | EBI2 antag conf inactive | EBI2 ag inactive | bGal counter inactive
Cc1cc(Cl)ccc1Oc1ncc(-c2ccc(Cl)cc2)cn1	EBI2 antag 60 | EBI2 antag conf inactive | EBI2 ag inactive | bGal counter inactive
Cc1ccc(SCC(=O)NCCC2=CCCCC2)cc1	EBI2 antag 37.7 | EBI2 antag conf inactive | EBI2 ag inactive | bGal counter inactive
COc1ccccc1Cn1c(/C=C/c2ccccc2)nc2ccccc21	none
COc1cccc(CN(C)C(=O)c2cc(COc3ccc4ncccc4c3)on2)c1	none
COc1ccc(CN2C(=O)c3ccccc3C2c2nnnn2Cc2ccccc2)cc1OC (stereo unspecified)	none (no result: CCR6 antagonist, APJ agonist, APJ antagonist)
COc1ccc(-n2c(O)c(/C=N/NS(=O)(=O)c3ccc(C)cc3)c3ccccc3c2=O)cc1OC	none
CCOC(=O)c1c(NC(=O)C2C3C=CC(C3)C2C(=O)O)sc2c1CCC(C)C2 (stereo unspecified)	none
Cc1ccc(SCCNC(=O)CN(c2ccc3c(c2)OCO3)S(C)(=O)=O)cc1	EBI2 antag 71 | EBI2 antag conf 58 | EBI2 ag inactive | bGal counter inactive
CC1CCCC(C)N1C(=O)COc1ccc(C(=O)Nc2ccccc2N2CCOCC2)cc1 (stereo unspecified)	none
CC1(C(=O)Nc2cnc3ccccc3c2)CCN1C(=O)c1ccccc1CCc1ccccc1 (stereo unspecified)	EBI2 antag 47.7 (no result: CCR6 antagonist, APJ agonist, APJ antagonist) | EBI2 antag conf inactive | EBI2 ag inactive | bGal counter inactive
COc1cc(C(=O)NCCOc2ccc(Cl)cc2)ccc1OCc1c(C)noc1C	EBI2 antag 72 | EBI2 antag conf 56 | EBI2 ag inactive | bGal counter inactive
CCN1C(=O)/C(=C\C=C\c2ccccc2[N+](=O)[O-])SC1=S	none
COc1ccc(OCC(=O)N2CCN(c3nnc(-c4ccccc4)c4ccccc34)CC2)cc1	EBI2 antag 91.7 | EBI2 antag conf 79.8 | EBI2 ag inactive | bGal counter inactive
CCc1ccc(N2CC(C(=O)Nc3ccc(S(=O)(=O)N4CCCCC4)cc3)CC2=O)cc1 (stereo unspecified)	EBI2 antag 80.6 | EBI2 antag conf 59.9 | EBI2 ag inactive | bGal counter inactive
Cc1cc(NC(=O)CSc2nc3cc(Cl)ccc3o2)no1	none
Cc1cc(C(=O)N2CCN(C/C=C/c3ccccc3)CC2)cs1	EBI2 antag 46 | EBI2 antag conf inactive | EBI2 ag inactive | bGal counter inactive
COc1ccc(C2(CO)OC(CO)C(O)C2O)cc1 (stereo unspecified)	none (no result: APJ agonist, APJ antagonist)
COc1ccc(C(C)=O)cc1CSc1nc2ccccc2c(=O)n1-c1ccccc1C	EBI2 antag 44 | EBI2 antag conf inactive | EBI2 ag inactive | bGal counter inactive
CC(C)C[C@H](N)c1nnc(S(=O)(=O)Cc2cccc(F)c2)o1	none
O=C(CCl)Nc1cn(-c2ccccc2)nc1-c1ccccc1	none
CC(=O)N1CCN(c2nnc(-c3ccccc3)c3ccccc23)CC1	none
OC(c1ccc(F)cc1)c1nc(-c2cccc(F)c2)cs1 (stereo unspecified)	none (no result: CCR6 antagonist, APJ agonist, APJ antagonist)
CCn1cc(C(=O)NN)c(=O)c2cc(F)c(NC3CCCCC3)cc21	EBI2 antag 91 | EBI2 antag conf 62 | EBI2 ag inactive | bGal counter inactive
Cc1ccc(S(=O)(=O)N2CCN(C(=O)CCCOc3ccc(Cl)cc3C)CC2)cc1	EBI2 antag 79 | EBI2 antag conf inactive | EBI2 ag inactive | bGal counter inactive
Cc1cc(Cl)c2oc(C(=O)N3CCN(c4cnccn4)CC3)c(C)c2c1	EBI2 antag 54 (no result: CCR6 antagonist, APJ agonist, APJ antagonist) | EBI2 antag conf inactive | EBI2 ag inactive | bGal counter inactive
COc1cc(/C=N/NC(=O)c2cccc([N+](=O)[O-])c2)ccc1OCc1ccccc1	none
COc1cc(-c2nnc(COc3ccc4cc(Br)ccc4c3)o2)cc(OC)c1OC	EBI2 antag 55.5 | EBI2 antag conf inactive | EBI2 ag inactive | bGal counter inactive
CC(C)(C)c1csc(NC(=O)Nc2ccccc2)n1	EBI2 antag 42.7 | EBI2 antag conf inactive | EBI2 ag inactive | bGal counter inactive
O=C(/C=C/c1ccc([N+](=O)[O-])cc1)N1CCN(c2ccccc2F)CC1	EBI2 antag 68 | EBI2 antag conf inactive | EBI2 ag inactive | bGal counter inactive
CN(C)S(=O)(=O)c1ccc(C(=O)NCCSc2ccc(Br)cc2)cc1	EBI2 antag 65 | EBI2 antag conf inactive | EBI2 ag inactive | bGal counter inactive
